According to ChEMBL document CHEMBL4219116, “Adenosine analogs bearing phosphate isosteres as human MDO1 ligands” (Bioorg Med Chem, 2018):
Active and inactive are the calls of the source. The calls are words filed in the database; no cut-off is given here.

Experiments:
[1] = biological target: T1, ADP-ribose glycohydrolase MACROD1 (Homo sapiens) (UniProt Q9BQ69); assay: Inhibition of recombinant human N-terminal His6-tagged MDO1 (58 to 325 residues) expressed in Escherichia coli Rosetta2 (DE3) at 1 mM using mono-biotin-ADP-ribosylated SRPK2 as substrate after 16 hrs by Western blot analysis
T1 sequence (whole entry): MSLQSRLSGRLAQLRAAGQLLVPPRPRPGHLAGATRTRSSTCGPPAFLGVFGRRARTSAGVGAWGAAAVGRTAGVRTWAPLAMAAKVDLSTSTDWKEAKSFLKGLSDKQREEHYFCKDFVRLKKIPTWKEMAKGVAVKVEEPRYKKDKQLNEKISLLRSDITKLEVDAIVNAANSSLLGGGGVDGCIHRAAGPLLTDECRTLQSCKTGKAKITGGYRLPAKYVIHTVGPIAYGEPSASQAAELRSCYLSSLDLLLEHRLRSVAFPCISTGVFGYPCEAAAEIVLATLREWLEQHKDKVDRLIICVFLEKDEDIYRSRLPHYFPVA
Procedure, shortened: (§1)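 Substrate was SRPK2 mono-biotin-ADP-ribosylated by ARTD10. 2 μM substrate, 2 μM MDO1 and 0.8–1 mM compound were incubated 16 h in 25 mM HEPES pH 7.5, 100 mM NaCl. The reaction was stopped with Laemmli buffer at 95 °C for 5 min, then run on SDS-PAGE and blotted. Detection used streptavidin-HRP with chemiluminescence. Readout was qualitative, against SRPK2-alone and no-inhibitor controls.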

[2] = biological target: T1, ADP-ribose glycohydrolase MACROD1 (Homo sapiens); assay: Inhibition of recombinant human N-terminal His6-tagged MDO1 (58 to 325 residues) expressed in Escherichia coli Rosetta2 (DE3) at 0.8 mM using mono-biotin-ADP-ribosylated SRPK2 as substrate after 16 hrs by Western blot analysis; procedure, shortened: as §1
[3] = biological target: T1, ADP-ribose glycohydrolase MACROD1 (Homo sapiens); assay: Inhibition of recombinant human N-terminal His6-tagged MDO1 (58 to 325 residues) expressed in Escherichia coli Rosetta2 (DE3) at 6.6 mM using mono-ADP-ribosylated SRPK2 as substrate after 1 hr 20 mins by Alphascreen assay
Procedure, shortened: (§2)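 AlphaScreen hydrolysis assay run in quadruplicate, with compound from 6.6 mM to 0.66 μM in half-log dilutions. MDO1 or MDO2 (800 nM final) was added, then mono-ADP-ribosylated SRPK2 (50 nM final), and incubated 1 h 20 min at room temperature. Acceptor/donor beads (5 μg/ml final) were added for 3 h in the dark before reading luminescence.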

[4] = biological target: T2, ADP-ribose glycohydrolase MACROD2 (Homo sapiens) (UniProt A1Z1Q3); assay: Inhibition of recombinant MDO2 (7 to 243 residues) (unknown origin) expressed in Escherichia coli Rosetta2 (DE3) at 6.6 mM using mono-ADP-ribosylated SRPK2 as substrate after 1 hr 20 mins by Alphascreen assay; procedure, shortened: as §2
T2 sequence (whole entry): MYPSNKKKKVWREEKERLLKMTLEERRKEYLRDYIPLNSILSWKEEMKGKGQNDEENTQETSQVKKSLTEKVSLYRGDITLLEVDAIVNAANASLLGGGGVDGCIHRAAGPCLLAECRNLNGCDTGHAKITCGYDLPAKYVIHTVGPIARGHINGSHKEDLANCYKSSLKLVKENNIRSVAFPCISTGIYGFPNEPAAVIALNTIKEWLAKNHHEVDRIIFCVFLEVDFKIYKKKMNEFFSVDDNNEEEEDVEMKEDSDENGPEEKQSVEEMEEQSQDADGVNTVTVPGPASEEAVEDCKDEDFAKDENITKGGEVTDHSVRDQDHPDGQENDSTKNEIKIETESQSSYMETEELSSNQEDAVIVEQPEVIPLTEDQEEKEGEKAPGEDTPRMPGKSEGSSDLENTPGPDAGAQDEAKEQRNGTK

[5] = biological target: T3, ADP-ribose glycohydrolase MACROD1 (Homo sapiens, UniProt Q9BQ69); assay: Binding affinity to human MDO1 by ITC
T3 sequence (Q9BQ69 whole entry): T1 sequence (whole entry)

[6] = biological target: T1, ADP-ribose glycohydrolase MACROD1 (Homo sapiens); assay: Binding affinity to human MDO1 assessed as change in melting temperature by DSF method
Procedure, shortened: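 Thermal shift read-out: a hydrophobic reporter dye binds the exposed protein core as the protein denatures with rising temperature. ΔTm is taken as the stabilization by ligand.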

[7] = biological target: T1, ADP-ribose glycohydrolase MACROD1 (Homo sapiens); assay: Inhibition of recombinant human N-terminal His6-tagged MDO1 (58 to 325 residues) expressed in Escherichia coli Rosetta2 (DE3) using mono-biotin-ADP-ribosylated SRPK2 as substrate after 16 hrs by Western blot analysis; procedure, shortened: as §1

| inhibition [1] | inhibition [2] | Compound | also measured |
| --- | --- | --- | --- |
| inactive | – | Nc1ncnc2c1ncn2C1OC(CNC(=O)[C@@H](N)CO)[C@@H](O)C1O (single isomer, unassigned) | – |
| – | inactive | Nc1ncnc2c1ncn2[C@@H]1O[C@H](CNc2c(Nc3cccc([N+](=O)[O-])c3)c(=O)c2=O)[C@@H](O)[C@H]1O | – |
| inactive | – | Nc1ncnc2c1ncn2C1OC(CNC(=O)[C@H](CC(=O)O)NC(=O)OCC2c3ccccc3-c3ccccc32)[C@@H](O)C1O (single isomer, unassigned) | – |
| – | inactive | Nc1ncnc2c1ncn2[C@@H]1O[C@H](CNc2c(Nc3cccc(O)c3)c(=O)c2=O)[C@@H](O)[C@H]1O | – |
| inactive | – | Nc1ncnc2c1ncn2C1OC(CNC(=O)CSc2nnnn2-c2ccccc2)[C@@H](O)[C@H]1O (single isomer, unassigned) | – |
| Active | – | Cc1ccc(CNc2c(NC[C@H]3O[C@@H](n4cnc5c(N)ncnc54)[C@H](O)[C@@H]3O)c(=O)c2=O)cc1 | inhibition [3]: inactive; inhibition [4]: inactive |
| – | – | Nc1ncnc2c1ncn2[C@@H]1O[C@H](COP(=O)(O)OP(=O)(O)OC[C@@H]2O[C@H](O)[C@@H](O)[C@H]2O)[C@@H](O)[C@H]1O | Kd [5]: 900 nM; ΔTm [6]: 5 °C; inhibition [7]: Active |
| – | inactive | CCCCNc1c(NC[C@H]2O[C@@H](n3cnc4c(N)ncnc43)[C@H](O)[C@@H]2O)c(=O)c1=O | – |
| – | Active | Nc1ncnc2c1ncn2C1OC(CNC(=O)[C@H](CO)NC(=O)OCC2c3ccccc3-c3ccccc32)[C@@H](O)C1O (single isomer, unassigned) | inhibition [3]: inactive; inhibition [4]: inactive |
| inactive | – | Nc1ncnc2c1ncn2[C@@H]1O[C@H](CNc2c(NCc3ccccc3)c(=O)c2=O)[C@@H](O)[C@H]1O | – |
| inactive | – | Nc1ncnc2c1ncn2C1OC(CNC(=O)Cc2nnn[nH]2)[C@@H](O)[C@H]1O (single isomer, unassigned) | – |
| – | – | Nc1ncnc2c1ncn2[C@@H]1O[C@H](COP(=O)(O)OP(=O)(O)O)[C@@H](O)[C@H]1O | ΔTm [6]: < 1 °C; inhibition [7]: inactive |
| inactive | – | COc1ccc(CNc2c(NC[C@H]3O[C@@H](n4cnc5c(N)ncnc54)[C@H](O)[C@@H]3O)c(=O)c2=O)cc1 | – |
| – | inactive | Nc1ncnc2c1ncn2[C@@H]1O[C@H](CNc2c(NCc3ccc(F)cc3)c(=O)c2=O)[C@@H](O)[C@H]1O | – |
| – | – | Nc1ncnc2c1ncn2[C@@H]1O[C@H](COP(=O)(O)O)[C@@H](O)[C@H]1O | ΔTm [6]: < 1 °C; inhibition [7]: inactive |
